Laboratory results from ChEMBL document CHEMBL1139469, “Synthesis and 3D QSAR of new pyrazolo[3,4-b]pyridines: potent and selective inhibitors of A1 adenosine receptors” (J Med Chem, 2005).

Tests used:
[1] = target: Adenosine receptor A1 (Bos taurus) (UniProt P28190); assay: Displacement of [3H]DPCPX from bovine adenosine A1 receptor in bovine cortical membranes
Adenosine receptor A1 = target: T1, Adenosine receptor A1 (Bos taurus, UniProt P28190); assay: Displacement of [3H]DPCPX from adenosine A1 receptor in bovine cerebral cortical membranes; assay type: cell membranes
T1 sequence (P28190 whole entry): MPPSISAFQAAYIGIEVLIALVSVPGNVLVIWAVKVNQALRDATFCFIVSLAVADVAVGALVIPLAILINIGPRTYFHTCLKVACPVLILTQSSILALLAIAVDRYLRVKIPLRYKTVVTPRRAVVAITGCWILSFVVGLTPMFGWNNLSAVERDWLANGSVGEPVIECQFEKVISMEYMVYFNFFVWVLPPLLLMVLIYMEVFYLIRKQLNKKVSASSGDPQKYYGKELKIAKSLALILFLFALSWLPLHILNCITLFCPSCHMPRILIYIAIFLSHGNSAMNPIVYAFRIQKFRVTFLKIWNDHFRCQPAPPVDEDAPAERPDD
Summary of the method: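 [3H]DPCPX was displaced from A1 sites in bovine cortical membranes. Compounds were taken up in DMSO and diluted in assay buffer, with DMSO at 2% or less final. Ki used at least six concentrations across 3 orders of magnitude and was the mean ± SEM of three independent assays in triplicate.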

[2] = test system: Adenosine receptor A2a (Bos taurus); assay: Displacement of [3HCGS21680 from adenosine A2A receptor in bovine striatal membranes at 10 uM

SMILES | Ki [1] [nM] | Ki (Adenosine receptor A1) [nM] | inhibition [2] [%]
CCOC(=O)c1cnc2c(cnn2CC(Cl)c2ccccc2)c1NCc1ccccc1 (stereo not given) | 126 | – | –
O=c1n(-c2ccc(Cl)cc2)nc2c(NC3CCCCC3)nc3ccccc3n12 | 79.4 | – | –
O=c1c(-c2ccccc2)nnc2n(-c3ccccc3)c3ccccc3n12 | 20 | – | –
CCCCOC(=O)c1cnc2c(cnn2CC(Cl)c2ccccc2)c1N1CCCC1 (stereo not given) | 2000 | 1890 | 45
O=c1n(-c2ccccc2)nc2c(NC3CCCC3)nc3ccccc3n12 | 0.398 | – | –
Oc1cc(-c2ccccc2)nc2nc(Oc3ccccc3)ccc12 | 25.1 | – | –
Oc1c(-c2ccco2)nnc2nc3ccccc3n12 | 251 | – | –
COc1ccc(-c2nnc3nc4ccccc4n3c2O)cc1OC | 2000 | – | –
O=C(OCC1CC1)c1cnc2c(cnn2CC(Cl)c2ccccc2)c1NCCc1ccccc1 (stereo not given) | 50.1 | 48 | 54
CCOC(=O)c1cnc2c(cnn2CC(Cl)c2ccccc2)c1N1CCOCC1 (stereo not given) | 501 | – | –
CC(C)OC(=O)c1cnc2c(cnn2CC(Cl)c2ccccc2)c1N1CCCC1 (stereo not given) | 1000 | 1080 | 30
Nc1nc2ccccc2n2c(=O)n(-c3ccccc3)nc12 | 10 | – | –
Oc1cc(-c2ccccc2)nc2ncccc12 | 15.8 | – | –
CCCOC(=O)c1cnc2c(cnn2CC(Cl)c2ccccc2)c1N1CCCC1 (stereo not given) | 3160 | 2970 | –
Cc1ccc2c(O)ccnc2n1 | 7940 | – | –
O=c1n(-c2cccc(F)c2)nc2c(NC3CCCC3)nc3ccccc3n12 | 1 | – | –
O=c1c(-c2ccco2)nnc2n(Cc3ccccc3)c3ccccc3n12 | 1000 | – | –
COc1ccc(-c2nnc3n(C)c4ccccc4n3c2=O)cc1 | 2000 | – | –
Cn1c2ccccc2n2c(=O)c(-c3ccc(Cl)cc3)nnc12 | 10000 | – | –
CCCNc1c(C(=O)OCC2CC2)cnc2c1cnn2CC(Cl)c1ccccc1 (stereo not given) | 100 | 109 | 23
Cc1ccc2c(NN)cc(-c3ccccc3)nc2n1 | 100 | – | –
Cc1ccc(CCNc2c(C(=O)OC(C)C)cnc3c2cnn3CC(Cl)c2ccccc2)cc1 (stereo not given) | 50.1 | 48 | 26

SMILES | Ki [1] [nM] | Ki (Adenosine receptor A1) [nM] | inhibition [2] [%]
CCOc1ccc2c(O)cc(-c3ccccc3)nc2n1 | 5.01 | – | –
CCCOC(=O)c1cnc2c(cnn2CC(Cl)c2ccccc2)c1NCCc1ccccc1 (stereo not given) | 126 | 130 | –
Cc1cc(O)c2ccc(=O)[nH]c2n1 | 10000 | – | –
O=c1[nH]nc2c(NCc3ccccc3)nc3ccccc3n12 | 50.1 | – | –
CCC(C)OC(=O)c1cnc2c(cnn2CC(Cl)c2ccccc2)c1NCCc1ccccc1 (stereo not given) | 63.1 | 62 | 46
O=c1[nH]nc2c(NCCc3ccccc3)nc3ccccc3n12 | 5.01 | – | –
O=c1c(-c2ccco2)nnc2n(-c3ccccc3)c3ccccc3n12 | 316 | – | –
CCCNc1c(C(=O)OC(C)CC)cnc2c1cnn2CC(Cl)c1ccccc1 (stereo not given) | 50.1 | 51 | 40
CCn1c(-c2ccccc2)cc(=O)c2ccc(C)nc21 | 501 | – | –
Cc1nnc2nc3ccccc3n2c1O | 3980 | – | –
Cc1ccc2c(Cl)cc(-c3ccccc3)nc2n1 | 1000 | – | –
O=c1c(Cc2ccccc2)nnc2n(Cc3ccccc3)c3ccccc3n12 | 251 | – | –
CCC(C)OC(=O)c1cnc2c(cnn2CC(Cl)c2ccccc2)c1NC1CC1 (stereo not given) | 200 | 197 | 33
CCCCOC(=O)c1cnc2c(cnn2CC(Cl)c2ccccc2)c1NCCC (stereo not given) | 1000 | 959 | 20
O=C(Nc1ccccc1)Nc1nc2ccccc2n2c(=O)n(-c3ccc(Cl)cc3)nc12 | 50.1 | – | –
CC(=O)Nc1ccc2c(O)cc(-c3ccccc3)nc2n1 | 316 | – | –
O=C(Nc1nc2ccccc2n2c(=O)n(-c3ccc(Cl)cc3)nc12)c1ccccc1 | 100 | – | –
Cc1ccc2c(O)cc(-c3ccc(N)cc3)nc2n1 | 6.31 | – | –
Cc1ccc2c(O)cc(-c3ccc(F)cc3)nc2n1 | 5.01 | – | –
Cn1c2ccccc2n2c(=O)c(-c3ccco3)nnc12 | 794 | – | –
CN(C)c1ccc2c(O)cc(-c3ccccc3)nc2n1 | 0.631 | – | –
Cc1ccc2c(N)cc(-c3ccccc3)nc2n1 | 15.8 | – | –

SMILES | Ki [1] [nM] | Ki (Adenosine receptor A1) [nM] | inhibition [2] [%]
CCOc1ccc2c(OCC)cc(-c3ccccc3)nc2n1 | 316 | – | –
Cc1ccc2c(O)cc(-c3ccccc3)nc2n1 | 5.01 | – | –
CCOC(=O)c1cnc2c(cnn2CC(Cl)c2ccccc2)c1N1CCCC1 (stereo not given) | 100 | – | –
CCCc1cc(O)c2ccc(C)nc2n1 | 50.1 | – | –
Oc1ccc(-c2nnc3nc4ccccc4n3c2O)cc1O | 501 | – | –
Cc1ccc(CCNc2c(C(=O)OCC3CC3)cnc3c2cnn3CC(Cl)c2ccccc2)cc1 (stereo not given) | 63.1 | 63 | 4
CCOC(=O)c1cnc2c(cnn2CC(Cl)c2ccccc2)c1NCCc1cccc(Cl)c1 (stereo not given) | 200 | 178 | –
CCCOC(=O)c1cnc2c(cnn2CC(Cl)c2ccccc2)c1NCc1ccccc1 (stereo not given) | 1260 | 1370 | –
Cn1c2ccccc2n2c(=O)c(-c3ccccc3)nnc12 | 63.1 | – | –
COC(=O)c1cnc2c(cnn2CC(Cl)c2ccccc2)c1NC1CC1 (stereo not given) | 251 | 251 | –
Nc1nc2ccccc2n2c(=O)n(-c3cccc(F)c3)nc12 | 31.6 | – | –
Oc1ccc(-c2nnc3nc4ccccc4n3c2O)cc1 | 251 | – | –
CCOC(=O)c1cnc2c(cnn2CC(Cl)c2ccccc2)c1NC1CC1 (stereo not given) | 126 | – | –
CCCCNc1nc(SC)nc2c1cnn2CC(Cl)c1ccccc1 (stereo not given) | 2000 | – | –
Cc1cc(O)c2ccc(N)nc2n1 | 10000 | – | –
Cc1ccc2c(NC3CCCCC3)cc(-c3ccccc3)nc2n1 | 31.6 | – | –
COc1ccc2c(O)cc(-c3ccccc3)nc2n1 | 1.58 | – | –
CCCNc1nc(SC)nc2c1cnn2CC(Cl)c1ccccc1 (stereo not given) | 1000 | – | –
O=c1n(-c2cccc(F)c2)nc2c(NC3CCCCC3)nc3ccccc3n12 | 5.01 | – | –
Cc1nnc2n(C)c3ccccc3n2c1=O | 10000 | – | –
CSc1nc(NC2CCCCC2)c2cnn(CC(Cl)c3ccccc3)c2n1 (stereo not given) | 6310 | – | –
CSc1nc(NCCc2ccccc2)c2cnn(CC(Cl)c3ccccc3)c2n1 (stereo not given) | 10000 | – | –

SMILES | Ki [1] [nM] | Ki (Adenosine receptor A1) [nM] | inhibition [2] [%]
Cn1c2ccccc2n2c(=O)c(-c3cccs3)nnc12 | 79.4 | – | –
Cn1c(=O)ccc2c(O)cc(-c3ccccc3)nc21 | 5010 | – | –
CCOC(=O)c1cnc2c(cnn2CC(Cl)c2ccccc2)c1NCCc1ccccc1Cl (stereo not given) | 79.4 | 76 | –
CC(C)OC(=O)c1cnc2c(cnn2CC(Cl)c2ccccc2)c1N1CCOCC1 (stereo not given) | 2000 | 1820 | –
Cc1cccc(-n2nc3c(NC4CCCCC4)nc4ccccc4n3c2=O)c1 | 3.98 | – | –
COC(=O)c1cnc2c(cnn2CC(Cl)c2ccccc2)c1NCc1ccccc1 (stereo not given) | 126 | 141 | –
Oc1cc(-c2ccccc2)nc2nc(Br)ccc12 | 0.794 | – | –
CCOc1cc(-c2ccccc2)nc2nc(Br)ccc12 | 50.1 | – | –
COc1cc(-c2ccccc2)nc2nc(C)ccc12 | 6310 | – | –
CCCNc1c(C(=O)OCC)cnc2c1cnn2CC(Cl)c1ccccc1 (stereo not given) | 100 | – | –
Cc1cccc(-n2nc3c(N)nc4ccccc4n3c2=O)c1 | 20 | – | –
O=c1n(-c2ccccc2)nc2c(NC3CCCCC3)nc3ccccc3n12 | 1.58 | – | –
COc1ccc(-n2nc3c(N)nc4ccccc4n3c2=O)cc1 | 316 | – | –
COc1cc(-c2ccccc2)nc2c1ccc(=O)n2C | 1260 | – | –
Oc1cc(-c2ccccc2)nc2nc(NC3CCCCC3)ccc12 | 79.4 | – | –
Oc1cc(-c2ccccc2)nc2nc(Cl)ccc12 | 0.158 | – | –
CCCc1cc(O)c2ccc(N)nc2n1 | 200 | – | –
Oc1c(-c2ccccc2)nnc2nc3ccccc3n12 | 79.4 | – | –
CC(C)OC(=O)c1cnc2c(cnn2CC(Cl)c2ccccc2)c1NCc1ccccc1 (stereo not given) | 631 | 559 | –
CCOC(=O)c1cnc2c(cnn2CC(Cl)c2ccccc2)c1NCCc1ccccc1 (stereo not given) | 50.1 | – | –
